# STAT3 inh: reduces IL-6 driven STAT3 reporter signal; 190,000 tested, 0.89% active; AID 862; inhibition, % at 5.5 µM; U3A cells, IL-6 STAT3-luciferase reporter, luminescence; host cell line lacks STAT1;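 active = inhibition above the mean inhibition across all screened compounds plus 3 SD, cut at about 44% in these data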;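 note: 0% = DMSO only wells and 100% = 100 µM nifuroxazide control wells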
# STAT3 activator: increases IL-6 driven STAT3 reporter signal; 190,000 tested, 0.91% active; activation (% of control), % at 5.6 µM; U3A cells, IL-6 STAT3-luciferase reporter, luminescence; 100% = signal with IL-6 EC80 alone; AID 871;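 active = activation above the screen-wide mean of compound activation plus 3 SD, cut at about 130% in these data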;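 note: 0% = background luminescence of wells with medium and substrate only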
#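 Detection: reporter luminescence signal / Assay system: STAT1-lacking human U3A cells, STAT3 luciferase reporter / Incubation: compound pre-incubation 1 h before IL-6, then 6 h stimulation at 37 °C / Control set: IL-6-only high control / Read-out: % activation relative to IL-6 control / Probe or stimulus: Interleukin-6, 33 ng/mL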
# PPC-1+TRAIL kill: kills PPC-1 cancer cells in the presence of TRAIL; PPC-1 cells + TRAIL, ATPLite viability luminescence; cell killing (% activity), % at 4 µM or 5 µM; 220,000 tested, 0.41% active; AID 1443;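 active = cell killing above 50% in the first pass at 4 µM, then a duplicate retest at 5 µM averaging 50% or more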;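 note: plate controls were cells with TRAIL plus DMSO for no effect and medium-only wells lacking cells for full effect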
# HSP90 inh: HSP90 refolding inhibition in rabbit reticulocyte lysate; luciferase refolding luminescence, 3 h; inhibition, % at 5.6 µM; 290,000 tested, 0.91% active;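 active = inhibition above the screen-wide mean plus 3 SD, computed separately per campaign, cut at about 16% in these data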;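 note: 0% = DMSO wells and 100% = 60 µM geldanamycin wells; inhibitors lower the luminescence because luciferase stays unfolded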
# TRAIL sens C8: sensitizes caspase-8 expressing cells to TRAIL | NB7+C8 cells + TRAIL, ATPlite viability luminescence | inhibition (viability loss, TRAIL sensitization), % at 10 µM | 360,000 tested, 1% active | AID 624354;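 active = compounds causing at least 50% loss of cell viability in the single-dose screen, relative to plate controls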
# STAT1 inh-1: reduces IFN-gamma driven STAT1 reporter signal. NIH 3T3 STAT1-luciferase reporter, luminescence. inhibition, % at 5.5 µM. 200,000 tested, 0.35% active;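 active = inhibition above a set limit, the mean inhibition across all tested compounds plus 3 SD, cut at about 34% in these data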;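 note: 0% = IFN-gamma with DMSO and 100% = IFN-gamma with 300 µM nifuroxazide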
# STAT1 inh-2: confirmation of STAT1 signaling inhibitors; 200 tested, 55% active; AID 1263; NIH 3T3 STAT1-luciferase reporter, IFN-gamma, luminescence; shares compounds with STAT1 inh-1; inhibition, % at 5.5 µM;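 active = triplicate mean inhibition exceeding the hit cutoff computed for the primary STAT1 screen, cut at about 35% in these data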;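 note: 0% = DMSO with IFN-gamma and 100% = 300 µM nifuroxazide with IFN-gamma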
# NFkB inh: NF-kappaB inhibition in STAT1 inhibitor counter-screen; inhibition, % at 5.7 µM; 200 tested, 30% active; HEK293T NF-kB luciferase reporter, TNF-alpha induced, luminescence; shares compounds with STAT1 inh-1;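 active = inhibition above the mean of solvent-only control wells plus 3 SD of those wells, cut at about 15% in these data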;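 note: 0% = DMSO with TNF-alpha and 100% = MG-132 control with TNF-alpha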
# STAT3 inh 2: inhibits STAT3, counter-screen to STAT1 inhibitors | shares compounds with STAT1 inh-1 | U3A cells, IL-6 STAT3 luciferase reporter, luminescence; cells lacking STAT1 | inhibition, % at 5.7 µM | 200 tested, 20% active | AID 1310;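 active = inhibition above the mean of solvent-only control wells plus 3 SD, set per campaign, cut at about 25% in these data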;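 note: 0% = IL-6 plus DMSO and 100% = IL-6 plus nifuroxazide control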
# PPC-1 tox: PPC-1 cell cytotoxicity; PPC-1 viability, ATPlite luminescence, overnight; 1,200 tested, 50% active; shares compounds with PPC-1+TRAIL kill; cytotoxicity, % at 5 µM; AID 1447;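 active = reconfirmed compounds whose average cytotoxicity reaches 50% or more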;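 note: 0% = DMSO-treated cells and 100% = wells holding medium but no cells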
# HSP90 inh confirm: confirmation of HSP90 inhibitors | rabbit reticulocyte lysate, luciferase refolding luminescence, 3 h | shares compounds with HSP90 inh | 2,300 tested, 64% active | inhibition, % at 5.9 µM; in the data active = inhibition above about 18%;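 note: 0% = vehicle wells and 100% = reference inhibitor wells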
# luciferase ctr: blocks native firefly luciferase in HSP90 counter-screen; shares compounds with HSP90 inh; purified native firefly luciferase, luminescence; inhibition, % at 5.9 µM; 2,300 tested, 48% active; AID 1847;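 active = inhibition above the mean inhibition of all tested sample wells plus 3 SD, cut at about 10% in these data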;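 note: 0% = DMSO with luciferase and 100% = wells lacking luciferase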
# Target sequence (P08659 whole entry, looked up): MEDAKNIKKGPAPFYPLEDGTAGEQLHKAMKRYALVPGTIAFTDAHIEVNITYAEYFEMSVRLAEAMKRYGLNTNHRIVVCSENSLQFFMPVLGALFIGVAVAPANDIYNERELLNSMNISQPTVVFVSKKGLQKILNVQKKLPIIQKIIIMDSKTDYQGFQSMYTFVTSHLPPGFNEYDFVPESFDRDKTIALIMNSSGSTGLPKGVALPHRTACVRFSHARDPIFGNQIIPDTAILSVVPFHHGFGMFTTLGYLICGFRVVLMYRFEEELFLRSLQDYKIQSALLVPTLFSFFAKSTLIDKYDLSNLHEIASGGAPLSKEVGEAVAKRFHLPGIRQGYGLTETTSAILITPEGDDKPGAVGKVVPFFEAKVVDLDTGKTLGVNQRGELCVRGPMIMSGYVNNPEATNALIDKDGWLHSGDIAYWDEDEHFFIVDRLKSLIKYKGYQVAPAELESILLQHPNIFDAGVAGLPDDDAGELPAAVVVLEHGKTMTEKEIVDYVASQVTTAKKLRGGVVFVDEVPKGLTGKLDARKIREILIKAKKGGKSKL
# Starred values were filed as active, the others as inactive; / = not tested or not shown. Most compounds without a hit are left out; they make up all but 2.3% or so of the library.
SMILES,STAT3 inh,STAT3 activator,PPC-1+TRAIL kill,HSP90 inh,TRAIL sens C8,STAT1 inh-1,PPC-1 tox,others
CCOc1ccc(NC(=O)Nc2cccc(C(=O)O)c2)cc1,110.0*,10.4,73.2*,88.9*,82.5*,96.2*,64.6*,HSP90 inh confirm=89.6*;luciferase ctr=85.5*
COc1ccc(C(=O)Nc2cc(Cl)ccc2OC(=O)c2ccc(OC)cc2)cc1,2.2,103.3,28.0,-3.4,37.3,3.9,/,
O=C(Nc1nc(=O)c2ccccc2s1)c1ccccc1,-28.2,125.6,26.2,-5.2,34.2,-48.2,32.9,
CCOC(=O)CCS(=O)(=O)c1nc(-c2ccccc2)cc(C(F)(F)F)n1,8.3,96.1,-26.1,4.6,-7.3,39.5*,/,STAT1 inh-2=45.1*;NFkB inh=-0.3;STAT3 inh 2=0.0
CCOC(=O)N1CCN(C(=O)c2cc(-c3ccncc3)nc3ccccc23)CC1,/,/,/,/,27.6,/,/,
Cc1ccc(N(C(=O)c2csnn2)C(C(=O)NC2CCCCC2)c2ccccn2)cc1C (centres undefined),/,/,/,-1.2,-8.1,/,/,
COc1ccc2nc(Nc3ccccc3OC)sc2c1,25.7,82.2,60.6*,4.3,69.0*,-8.4,57.1*,
COC(=O)c1[nH]c2ccc(Br)cc2c1NC(=O)CN1CCCc2ccccc21,-34.0,129.9,2.5,1.8,-5.8,3.8,/,
O=C(Nc1cccc(Cl)c1N1CCCC1)c1ccc([N+](=O)[O-])o1,17.8,89.8,11.4,3.7,-4.2,-2.7,/,
CC1=C(C(=O)OCC2CCCO2)C(c2coc3ccc(C)cc3c2=O)C2=C(CCCC2=O)N1 (centres undefined),-10.8,113.8,-5.7,-0.7,1.9,1.7,/,
COc1cc(O)c(C(CCN2CCCC2)c2cc(OC)c(OC)c(OC)c2)c(OC)c1 (centres undefined),/,/,10.5,/,4.1,/,/,
CCOc1ccc(OCc2cccc(C(=O)O)c2)cc1,/,/,58.9*,/,83.7*,/,58.5*,
C=CCNC(=O)c1ccc2c3n(nc2c1)-c1ccccc1CO3,/,/,83.7*,/,85.8*,/,84.5*,
O=C(N1CCCCC1)N1CCCN(C(=O)N2CCCCC2)CC1,-4.8,107.3,32.8,-3.7,0.8,-0.5,/,
CCCn1cc(SCC(=O)Nc2nnc(C)s2)c2ccccc21,-11.5,109.6,20.8,-3.8,6.1,6.7,/,
O=C(O)CC/C(=N/NC(=O)CNC(=O)C(c1ccccc1)c1ccccc1)c1ccccc1,/,/,6.2,2.9,2.3,/,/,
Cc1ccc(C)c(S(=O)(=O)N2CCN(C(=O)c3ccc(N4CCCC4)c([N+](=O)[O-])c3)CC2)c1,/,/,/,3.5,-3.0,/,/,
CC(=O)c1cccc(NC(=O)CSc2ccc(-c3cccnc3)nn2)c1,/,/,/,/,-12.9,/,/,
CCCN(CCC)CCNC(=O)C1CCCN(S(=O)(=O)c2ccc3c(c2)oc(=O)n3C)C1 (centres undefined),5.1,99.8,4.8,0.9,-12.2,-4.7,/,
O=C(O)Cn1cc(/C=C2\SC(=O)N(c3ccccc3)C2=O)c2ccccc21,11.8,96.9,22.6,0.3,-0.3,-11.0,/,
O=C(NCc1ccco1)/C(=C/c1ccco1)NC(=O)c1ccco1,7.4,95.7,26.2,1.0,-0.6,1.5,/,
CC(C)[C@H](CN1CCC[C@H]1CN1C(N)=NC[C@H]1C(C)C)N1C[C@@H](Cc2ccccc2)N(CCCC2CCCC2)C1=N,/,/,/,/,-6.9,/,/,
O=C(O)CSc1nnc(NC(=O)c2ccc3c(c2)OCO3)s1,20.7,90.9,65.7*,25.9*,73.9*,37.6*,67.1*,STAT1 inh-2=27.1;NFkB inh=19.7*;STAT3 inh 2=16.9;HSP90 inh confirm=26.2*;luciferase ctr=-7.6
O=C(CCCN1C(=O)/C(=C/c2cccs2)SC1=S)NNC(=O)c1ccccc1O,-11.2,105.4,11.0,-5.9,15.4,-2.8,/,
CC(=O)Nc1ccc(NC(=O)c2cc(=O)c3cc(C)c(C)cc3o2)cc1,/,/,/,-3.4,35.6,/,/,
SMILES,STAT3 inh,STAT3 activator,PPC-1+TRAIL kill,HSP90 inh,TRAIL sens C8,STAT1 inh-1,PPC-1 tox,others
CN=c1sc2ccccc2n1CC(O)c1ccccc1 (centres undefined),15.2,90.5,3.5,1.8,-0.5,-2.4,/,
CCOc1cccc(/C=C/c2cc(C(=O)O)c3ccccc3n2)c1OC,/,/,70.8*,5.5,75.6*,/,69.4*,
CC(C)(C)OC(=O)CNC(=O)c1[nH]cnc1C(=O)Nc1ccc(CNC(=O)OC(C)(C)C)cc1,/,/,20.7,/,39.7,/,/,
COCCNC(=O)c1ccc2c3n(nc2c1)-c1ccccc1CO3,/,/,50.0*,/,57.7*,/,54.9*,
CCc1ccc(C(=O)COC(=O)c2cccc(N3C(=O)c4c(C)nc5ccccc5c4C3=O)c2)cc1,21.9,82.8,71.8*,-1.1,73.2*,-7.2,71.9*,
O=C(CNC(=O)c1ccc(=O)[nH]c1)Nc1ccc(F)c(F)c1,/,/,/,1.7,6.1,/,/,
CC(=O)Oc1ccc(Cl)cc1/C=C/c1ccc2ccccc2n1,-20.6,124.0,9.3,-6.4,17.1,5.3,/,
O=C1c2ccccc2-c2nnc(-c3ccc(O)cc3)cc21,71.9*,40.4,68.7*,11.2,49.9,48.1*,64.2*,
CS(=O)(=O)c1nc(-c2ccc(F)cc2)cc(C(F)(F)F)n1,20.2,89.0,-3.8,2.3,-9.3,44.5*,/,STAT1 inh-2=38.6*;NFkB inh=-12.1;STAT3 inh 2=-13.9
CCCNC(=O)Cc1cc(=O)[nH]c(=O)[nH]1,0.4,104.1,10.7,2.7,-4.2,8.1,/,
Cc1ccccc1NC(=O)Cn1c(CCC(=O)O)ccc1-c1cccs1,-7.2,108.3,20.1,-4.9,-0.9,1.3,/,
COc1ccc2[nH]c(=O)c(CN(C)C(=O)C3CCCCC3)cc2c1,8.1,99.3,16.2,-2.0,-0.6,0.2,/,
Cc1n[nH]c(=O)n1-c1ccc(C(C)(C)C)cc1,1.6,102.0,12.9,-0.6,2.5,-1.8,/,
Cc1nc(N)nc(N)c1/C=C/C(C)(C)c1ccc(Cl)cc1,39.2,69.2,51.2*,-0.6,75.7*,37.7*,47.7,STAT1 inh-2=38.2*;NFkB inh=28.0*;STAT3 inh 2=39.8*
CN1C2C=C3C(C#N)=C(N)C(C#N)(C#N)[C@@H](c4cccs4)C3C1CC2 (some centres undefined),2.2,100.5,16.8,8.4,-6.2,-3.6,6.3,

# From PubChem
